ChEMBL document CHEMBL5661970 (Cancer Res, 2006)
Activity calls are given as the source filed them. The rule behind the calls is not given here.

What was measured:
[1] = Apparent oral clearance in F344/N JcL-rnu athymic rat at 1 mg/kg, po measured upto 72 hrs by HPLC-MS/MS analysis; assay type: ADME, organism-based; conditions: in vivo
Method in brief: (§1)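 Female F344/N JcL-rnu rats, four per group, single p.o. dose suspended in 0.5% methyl cellulose. Tail-vein blood sampled at set times to 72 h. Serum spiked with internal standard, deproteinated with acetonitrile, analysed by HPLC-MS/MS. Parameters derived by noncompartmental analysis.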

Focal adhesion kinase 1 = Focal adhesion kinase 1 (Homo sapiens, UniProt Q05397); experiment: Inhibition of Fak (unknown origin) in presence of ATP
Method in brief: (§2)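 Cell-free kinase assay using recombinant tyrosine kinases with 1 μmol/L ATP, run in quadruplicate. IC50 values determined.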

[2] = Apparent oral clearance in F344/N JcL-rnu athymic rat at 0.2 mg/kg, po measured upto 72 hrs by HPLC-MS/MS analysis; assay type: ADME, organism-based; conditions: in vivo; method in brief: as §1
[3] = Antitumor activity against human CGL-9 cells xenografted in gamma-irradiation induced RH-rnu/rnu athymic rat assessed as tumor growth inhibition at 1.0 mg/kg, po administered once daily for 2 weeks and measured on day 14 relative to control; assay type: functional; conditions: CGL-9, light or radiation study, 336 h, read-out: TGI
Method in brief: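 Human tumor cells inoculated s.c. in right flank of athymic rats 24 h after whole-body γ-irradiation (7 Gy, Co60); established ~1,500 mm3 tumors excised and 20-30 mg fragments implanted s.c. in irradiated rats. Oral dosing in 0.5% methyl cellulose vehicle from randomization (day 0). Tumor volume measured twice weekly by calipers, (length × width²) × 0.5; TGI% versus vehicle on day 14.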

SK-HEP1 [4] = experiment: Antitumor activity against human SK-HEP1 cells xenografted in gamma-irradiation induced RH-rnu/rnu athymic rat assessed as tumor growth inhibition at 0.2 mg/kg, po administered once daily for 2 weeks and measured on day 14 relative to control; assay type: functional; conditions: SK-HEP1, light or radiation study, 336 h, read-out: TGI
MDA-MB-231 [5] = experiment: Antitumor activity against human MDA-MB-231 cells xenografted in gamma-irradiation induced RH-rnu/rnu athymic rat assessed as tumor growth inhibition at 1.0 mg/kg, po administered once daily for 2 weeks and measured on day 14 relative to control; assay type: functional; conditions: MDA-MB-231, light or radiation study, 336 h, read-out: TGI
Method in brief: (§3)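 Rats were γ-irradiated with 7 Gy whole body, and 24 h later received s.c. tumor cells. Fragments (20-30 mg) from ~1,500 mm3 tumors were then implanted s.c. into irradiated athymic rats. Oral dosing at 0.2 or 1 mg/kg or vehicle ran once daily for 2 weeks from day 0. Tumors were measured with calipers twice weekly (length×width²×0.5). TGI% was taken versus vehicle on day 14 (BxPC-3: day 13), with an unpaired t test on RTV.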

[6] = Tmax in F344/N JcL-rnu athymic rat at 0.04 mg/kg, po measured upto 72 hrs by HPLC-MS/MS analysis; assay type: ADME, organism-based; conditions: in vivo; method in brief: as §1
LS174T = experiment: Antitumor activity against human LS174T cells xenografted in gamma-irradiation induced RH-rnu/rnu athymic rat assessed as tumor growth inhibition at 0.2 mg/kg, po administered once daily for 2 weeks and measured on day 14 relative to control; assay type: functional; conditions: light or radiation study, 336 h, read-out: TGI; method in brief: as §3
[7] = Tmax in F344/N JcL-rnu athymic rat at 1 mg/kg, po measured upto 72 hrs by HPLC-MS/MS analysis; assay type: ADME, organism-based; conditions: in vivo; method in brief: as §1
[8] = target: Insulin-like growth factor 1 receptor (Homo sapiens, UniProt P08069); experiment: Inhibition of IGF-1R (unknown origin) in presence of ATP; method in brief: as §2
[9] = Cmax in F344/N JcL-rnu athymic rat at 0.04 mg/kg, po measured upto 72 hrs by HPLC-MS/MS analysis; assay type: ADME, organism-based; conditions: in vivo; method in brief: as §1
Calu-6 [10] = experiment: Antitumor activity against human Calu-6 cells xenografted in RH-rnu/rnu athymic rat assessed as decrease in capillary permeability in tumor at 0.2 mg/kg, po measured on day 13 by DCE-MRI analysis relative to control; assay type: functional; design: scale not given: the % may be the effect or the level left
MDA-MB-231 [11] = experiment: Antitumor activity against human MDA-MB-231 cells xenografted in gamma-irradiation induced RH-rnu/rnu athymic rat assessed as tumor growth inhibition at 0.2 mg/kg, po administered once daily for 2 weeks and measured on day 14 relative to control; assay type: functional; conditions: MDA-MB-231, light or radiation study, 336 h, read-out: TGI; method in brief: as §3
NCI-H460 = experiment: Antitumor activity against human NCI-H460 cells xenografted in gamma-irradiation induced RH-rnu/rnu athymic rat assessed as tumor growth inhibition at 1.0 mg/kg, po administered once daily for 2 weeks and measured on day 14 relative to control; assay type: functional; conditions: NCI-H460, light or radiation study, 336 h, read-out: TGI; method in brief: as §3
[12] = Average concentration at steady state in F344/N JcL-rnu athymic rat at 0.2 mg/kg/day, po measured upto 72 hrs by HPLC-MS/MS analysis; assay type: ADME, organism-based; conditions: in vivo
Method in brief: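 Steady-state serum levels for repeated oral 0.2 mg/kg daily dosing were simulated from single-dose serum data (female F344/N JcL-rnu rats, four per group, tail-vein sampling to 72 h, HPLC-MS/MS, noncompartmental analysis), not measured directly.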

Calu-6 [13] = experiment: Antitumor activity against human Calu-6 cells xenografted in RH-rnu/rnu athymic rat assessed as decreased microvessel density at 0.2 mg/kg, po administered for 14 days by immunofluorescence staining analysis relative to control; assay type: functional; design: scale not given: the % may be the effect or the level left; conditions: time 14 day
CAKI-1 = experiment: Antitumor activity against human CAKI-1 cells xenografted in gamma-irradiation induced RH-rnu/rnu athymic rat assessed as tumor growth inhibition at 0.2 mg/kg, po administered once daily for 2 weeks and measured on day 14 relative to control; assay type: functional; conditions: CAKI-1, light or radiation study, 336 h, read-out: TGI; method in brief: as §3
SK-HEP1 [14] = experiment: Antitumor activity against human SK-HEP1 cells xenografted in gamma-irradiation induced RH-rnu/rnu athymic rat assessed as tumor growth inhibition at 1.0 mg/kg, po administered once daily for 2 weeks and measured on day 14 relative to control; assay type: functional; conditions: SK-HEP1, light or radiation study, 336 h, read-out: TGI
[15] = target: Mitogen-activated protein kinase 3 (Homo sapiens, UniProt P27361); experiment: Inhibition of ERK1 phosphorylation in VEGF-stimulated serum-starved human HUVEC cells by immunoblotting analysis; assay type: cell-based
Method in brief: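 HUVECs serum-starved, treated with inhibitor (DMSO stock diluted in medium), then stimulated with VEGF. Lysates run on SDS-PAGE and immunoblotted with anti-phospho-p44/42 MAPK antibody. Four independent experiments.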

[16] = target: Receptor tyrosine-protein kinase erbB-4 (Homo sapiens, UniProt Q15303); experiment: Inhibition of ErbB4 (unknown origin) in presence of ATP
[17] = Apparent oral clearance in F344/N JcL-rnu athymic rat at 5 mg/kg, po measured upto 72 hrs by HPLC-MS/MS analysis; assay type: ADME, organism-based; conditions: in vivo; method in brief: as §1
OVCAR-3 = experiment: Antitumor activity against human OVCAR-3 cells xenografted in gamma-irradiation induced RH-rnu/rnu athymic rat assessed as tumor growth inhibition at 0.2 mg/kg, po administered once daily for 2 weeks and measured on day 14 relative to control; assay type: functional; conditions: OVCAR-3, light or radiation study, 336 h, read-out: TGI; method in brief: as §3
A549 = experiment: Antitumor activity against human A549 cells xenografted in F344/N Jcl-rnu athymic rat assessed as increase in percentage of necrotic areas in tumor by H and E staining based assay

Sequence of Mitogen-activated protein kinase 3 (P27361 whole entry): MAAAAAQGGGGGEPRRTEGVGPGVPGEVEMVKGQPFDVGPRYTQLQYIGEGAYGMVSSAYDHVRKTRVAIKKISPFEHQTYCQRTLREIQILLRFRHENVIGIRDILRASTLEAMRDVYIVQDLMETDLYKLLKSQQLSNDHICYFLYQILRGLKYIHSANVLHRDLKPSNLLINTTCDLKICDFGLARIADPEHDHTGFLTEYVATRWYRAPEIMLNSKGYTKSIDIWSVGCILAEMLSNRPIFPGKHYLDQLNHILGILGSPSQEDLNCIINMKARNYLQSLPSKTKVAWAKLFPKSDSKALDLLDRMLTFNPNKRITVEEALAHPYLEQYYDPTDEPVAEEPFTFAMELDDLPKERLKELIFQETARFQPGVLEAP
Sequence of Focal adhesion kinase 1 (Q05397 whole entry): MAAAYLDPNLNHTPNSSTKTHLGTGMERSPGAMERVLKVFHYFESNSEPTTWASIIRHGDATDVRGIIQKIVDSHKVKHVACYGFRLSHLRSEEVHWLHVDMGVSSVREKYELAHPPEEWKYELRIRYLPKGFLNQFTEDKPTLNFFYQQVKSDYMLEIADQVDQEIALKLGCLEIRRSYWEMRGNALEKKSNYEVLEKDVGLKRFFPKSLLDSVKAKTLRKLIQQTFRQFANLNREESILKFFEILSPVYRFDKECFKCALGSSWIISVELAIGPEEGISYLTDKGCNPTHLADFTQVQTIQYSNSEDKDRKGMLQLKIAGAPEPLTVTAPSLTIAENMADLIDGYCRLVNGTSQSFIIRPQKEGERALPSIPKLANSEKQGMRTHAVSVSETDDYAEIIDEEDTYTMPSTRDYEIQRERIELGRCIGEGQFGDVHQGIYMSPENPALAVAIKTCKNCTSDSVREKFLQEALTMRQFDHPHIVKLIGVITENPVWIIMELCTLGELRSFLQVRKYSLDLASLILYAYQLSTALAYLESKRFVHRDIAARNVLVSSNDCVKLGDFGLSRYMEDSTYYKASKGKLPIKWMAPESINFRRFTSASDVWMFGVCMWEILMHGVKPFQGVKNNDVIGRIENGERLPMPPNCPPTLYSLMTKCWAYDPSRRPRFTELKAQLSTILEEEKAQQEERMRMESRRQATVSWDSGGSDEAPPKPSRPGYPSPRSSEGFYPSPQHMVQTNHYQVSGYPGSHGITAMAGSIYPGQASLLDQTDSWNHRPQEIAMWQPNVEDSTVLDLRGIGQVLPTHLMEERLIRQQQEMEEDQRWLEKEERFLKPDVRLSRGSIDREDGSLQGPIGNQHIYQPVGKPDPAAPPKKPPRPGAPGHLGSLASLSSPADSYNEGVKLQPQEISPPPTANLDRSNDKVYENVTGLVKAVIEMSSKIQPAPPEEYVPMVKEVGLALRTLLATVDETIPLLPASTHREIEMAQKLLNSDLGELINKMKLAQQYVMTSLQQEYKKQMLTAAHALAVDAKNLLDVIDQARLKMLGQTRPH
Sequence of Insulin-like growth factor 1 receptor (P08069 31-736 limits assumed): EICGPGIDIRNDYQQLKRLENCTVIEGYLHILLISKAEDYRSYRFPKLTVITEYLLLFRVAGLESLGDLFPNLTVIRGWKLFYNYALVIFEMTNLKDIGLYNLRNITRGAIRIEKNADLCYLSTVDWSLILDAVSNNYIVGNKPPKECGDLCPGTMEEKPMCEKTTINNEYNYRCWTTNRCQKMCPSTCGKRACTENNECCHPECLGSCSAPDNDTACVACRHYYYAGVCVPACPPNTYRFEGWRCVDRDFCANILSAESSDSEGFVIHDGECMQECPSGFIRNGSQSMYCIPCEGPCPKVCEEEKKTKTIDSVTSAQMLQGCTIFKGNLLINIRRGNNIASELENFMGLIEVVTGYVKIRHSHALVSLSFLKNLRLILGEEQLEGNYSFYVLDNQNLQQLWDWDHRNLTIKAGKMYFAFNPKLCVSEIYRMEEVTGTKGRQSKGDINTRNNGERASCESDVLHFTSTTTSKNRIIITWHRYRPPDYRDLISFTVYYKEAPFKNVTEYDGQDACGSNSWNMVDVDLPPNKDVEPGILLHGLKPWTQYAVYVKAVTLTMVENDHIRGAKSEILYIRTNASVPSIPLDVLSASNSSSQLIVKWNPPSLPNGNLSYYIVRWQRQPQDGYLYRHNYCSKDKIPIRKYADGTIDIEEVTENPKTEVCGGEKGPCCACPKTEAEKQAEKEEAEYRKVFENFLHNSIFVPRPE
Sequence of Insulin-like growth factor 1 receptor (P08069 741-1367 limits assumed): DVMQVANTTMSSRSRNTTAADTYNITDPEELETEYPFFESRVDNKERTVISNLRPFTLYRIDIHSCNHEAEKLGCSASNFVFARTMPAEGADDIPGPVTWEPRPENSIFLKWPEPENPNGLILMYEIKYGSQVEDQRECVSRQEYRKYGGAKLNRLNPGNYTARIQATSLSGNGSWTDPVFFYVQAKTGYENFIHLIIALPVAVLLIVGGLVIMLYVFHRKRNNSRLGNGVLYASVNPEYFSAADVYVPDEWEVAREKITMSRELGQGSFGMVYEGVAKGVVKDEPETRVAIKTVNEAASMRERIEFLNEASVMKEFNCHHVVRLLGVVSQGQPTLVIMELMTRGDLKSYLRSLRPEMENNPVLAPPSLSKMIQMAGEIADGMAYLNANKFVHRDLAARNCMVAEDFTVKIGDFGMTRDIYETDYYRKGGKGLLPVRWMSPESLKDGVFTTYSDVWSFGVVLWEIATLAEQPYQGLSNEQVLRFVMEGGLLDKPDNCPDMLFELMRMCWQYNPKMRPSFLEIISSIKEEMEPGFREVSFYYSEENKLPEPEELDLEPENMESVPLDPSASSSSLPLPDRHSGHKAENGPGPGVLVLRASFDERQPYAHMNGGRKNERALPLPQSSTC
Sequence of Receptor tyrosine-protein kinase erbB-4 (Q15303 whole entry): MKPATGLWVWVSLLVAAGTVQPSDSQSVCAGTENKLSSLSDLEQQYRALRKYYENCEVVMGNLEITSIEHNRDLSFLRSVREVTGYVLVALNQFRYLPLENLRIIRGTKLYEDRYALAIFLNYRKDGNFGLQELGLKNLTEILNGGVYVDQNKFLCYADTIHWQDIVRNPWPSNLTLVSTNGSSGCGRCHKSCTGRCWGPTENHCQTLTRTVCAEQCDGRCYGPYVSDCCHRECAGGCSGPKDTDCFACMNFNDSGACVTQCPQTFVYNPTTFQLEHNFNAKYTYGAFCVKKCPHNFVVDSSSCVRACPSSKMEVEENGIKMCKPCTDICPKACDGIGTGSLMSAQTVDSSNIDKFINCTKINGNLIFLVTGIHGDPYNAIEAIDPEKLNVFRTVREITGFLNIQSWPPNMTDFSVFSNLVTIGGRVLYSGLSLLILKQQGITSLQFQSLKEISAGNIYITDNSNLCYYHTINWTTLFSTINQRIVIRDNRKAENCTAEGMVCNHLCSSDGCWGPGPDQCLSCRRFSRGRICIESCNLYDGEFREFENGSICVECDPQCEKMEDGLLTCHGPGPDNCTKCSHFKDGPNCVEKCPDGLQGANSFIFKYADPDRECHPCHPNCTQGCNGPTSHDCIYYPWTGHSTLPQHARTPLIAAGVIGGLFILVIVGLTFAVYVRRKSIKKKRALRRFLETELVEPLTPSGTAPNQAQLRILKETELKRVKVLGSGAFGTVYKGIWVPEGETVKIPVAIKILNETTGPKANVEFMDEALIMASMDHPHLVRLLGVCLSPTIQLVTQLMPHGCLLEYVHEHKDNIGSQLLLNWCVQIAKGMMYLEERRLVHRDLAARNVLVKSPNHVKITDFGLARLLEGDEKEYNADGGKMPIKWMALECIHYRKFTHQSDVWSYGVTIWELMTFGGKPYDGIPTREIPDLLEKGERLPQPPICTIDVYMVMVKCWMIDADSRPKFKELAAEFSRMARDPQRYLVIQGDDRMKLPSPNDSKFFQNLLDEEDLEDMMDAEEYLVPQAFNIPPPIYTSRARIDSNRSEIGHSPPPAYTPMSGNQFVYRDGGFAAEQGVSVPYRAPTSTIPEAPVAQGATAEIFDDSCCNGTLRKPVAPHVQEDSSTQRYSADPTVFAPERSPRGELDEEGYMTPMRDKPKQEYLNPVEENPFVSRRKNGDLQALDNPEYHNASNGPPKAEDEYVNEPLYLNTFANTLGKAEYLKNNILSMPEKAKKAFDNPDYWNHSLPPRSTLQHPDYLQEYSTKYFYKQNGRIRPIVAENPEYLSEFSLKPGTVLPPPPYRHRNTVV

In the case of COc1cc2nccc(Oc3ccc(NC(=O)Nc4cc(C)on4)c(Cl)c3)c2cc1OC [TIVOZANIB], the CL/F [1] is reported as 2.2 mL/min/kg, the IC50 (Focal adhesion kinase 1) is reported as over 1000 nM and the CL/F [2] is reported as 2.07 mL/min/kg. For the same compound, the inhibition in vivo at 1 mg/kg [3] was 96.2%, the inhibition in vivo at 0.2 mg/kg (SK-HEP1 [4]) was 59.4% and the inhibition in vivo at 1 mg/kg (MDA-MB-231 [5]) was over 100%. For the same compound, the Tmax [6] was 3.63 h, the inhibition in vivo at 0.2 mg/kg (LS174T) was 85.7% and the Tmax [7] was 4.25 h. It also gave an IC50 [8] of over 1000 nM, a Cmax [9] of 21.6 ng/mL and an Activity (Calu-6 [10]) of 45%. For the same compound, the inhibition in vivo at 0.2 mg/kg (MDA-MB-231 [11]) was 77%, the inhibition in vivo at 1 mg/kg (NCI-H460) was 85.9% and the “Cave,ss” value [12] was 69.5 ng/mL. The Activity (Calu-6 [13]) was 42.5%, the inhibition in vivo at 0.2 mg/kg (CAKI-1) was 26.9% and the inhibition in vivo at 1 mg/kg (SK-HEP1 [14]) was 89.9%. It also gave an IC50 [15] of 0.13 nM, an IC50 [16] of over 1000 nM and a CL/F [17] of 1.88 mL/min/kg. The inhibition in vivo at 0.2 mg/kg (OVCAR-3) was 25% and the Activity (A549) was “Active”.
